According to ChEMBL document CHEMBL1629587, “Discovery of a small-molecule inhibitor of {beta}-1,6-glucan synthesis” (2009):
≈ marks a conversion by molar mass, not a printed value. Calls of active or inactive are those of the source. No cut-off for these calls is given here. Starred links: 1 amine or outer side, 2 acyl side, 3 side chain; linkers in the order of their positions; H or OH if unused. Positions of bridges follow the written chain, without caps; N, C: chain ends. Non-standard residues stand in square brackets, D forms with d. Residues, ends and D or L forms follow the SMILES beside them. *: point of attachment. Orn(4R-OH,5R-OH) = O=C([C@H](C[C@@H](O)[C@@H](O)N[*:3])N[*:1])[*:2]; hTyr(3S-OH,4S-OH) = N[C@H](C(=O)O)[C@H](O)[C@@H](O)c1ccc(O)cc1; Pro(3S-OH,4S-Me) = C[C@H]1CN[C@H](C(=O)O)[C@H]1O; Palmitoyl = CCCCCCCCCCCCCCCC(=O)*; Hyp = O=C(O)[C@@H]1C[C@@H](O)CN1

Columns and labels:
Saccharomyces cerevisiae [1] = assay: Fungicidal activity against Saccharomyces cerevisiae AY-10-R11 mutant after 24 hrs by microdilution method; type: functional; details: AY-10-R11, 24 h
Saccharomyces cerevisiae [2] = assay: […] activity against Saccharomyces cerevisiae AY-10 after 24 hrs by microdilution method; type: functional; details: AY-10, 24 h
Saccharomyces cerevisiae [3] = assay: […] activity against Saccharomyces cerevisiae AY-10 transformed with pRS416-13 carrying ADP1 gene after 24 hrs by microdilution method; type: functional; details: AY-10, 24 h
Saccharomyces cerevisiae [4] = assay: […] activity against Saccharomyces cerevisiae AY-10 transformed with empty vector pRS416 after 24 hrs by microdilution method; type: functional; details: AY-10, 24 h
Saccharomyces cerevisiae [5] = assay: Fungicidal activity against Saccharomyces cerevisiae AY-10-R4 mutant after 24 hrs by microdilution method; type: functional; details: AY-10-R4, 24 h
Saccharomyces cerevisiae [6] = assay: Fungicidal activity against Saccharomyces cerevisiae AY-10-R15 mutant after 24 hrs by microdilution method; type: functional; details: AY-10-R15, 24 h
Saccharomyces cerevisiae [7] = assay: Fungicidal activity against Saccharomyces cerevisiae AY-10-R16 mutant after 24 hrs by microdilution method; type: functional; details: AY-10-R16, 24 h
Saccharomyces cerevisiae [8] = assay: […] activity against Saccharomyces cerevisiae AY-10 transformed with pRS416-31 carrying KRE6 gene after 24 hrs by microdilution method; type: functional; details: AY-10, 24 h
Candida albicans [9] = assay: Antifungal activity against Candida albicans ATCC MYA-573 after 24 hrs by microdilution method; type: functional; details: ATCC MYA-573, 24 h
How it was run: (§1)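 CLSI broth microdilution run at 30°C instead of standard temperature; starting inoculum 1 × 10^3 to 3 × 10^3 cells/ml; DMSO under 1% final. Endpoints: MIC-0 = lowest concentration giving an optically clear well; MIC-2 = 50% drop versus drug-free control in absorbance at 570 nm with alamar blue redox indicator, used because treated cells clump.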

Cryptococcus neoformans = assay: Antifungal activity against Cryptococcus neoformans ATCC 90112 after 24 hrs by microdilution method; type: functional; details: ATCC 90112, 24 h; how it was run: as §1
Clavispora lusitaniae = assay: Antifungal activity against Candida lusitaniae ATCC 200951 after 24 hrs by microdilution method; type: functional; details: ATCC 200951, 24 h; how it was run: as §1
Candida tropicalis [10] = assay: Antifungal activity against Candida tropicalis ATCC 200956 after 24 hrs by microdilution method; type: functional; details: ATCC 200956, 24 h; how it was run: as §1
Aspergillus fumigatus = assay: Antifungal activity against Aspergillus fumigatus ATCC 36607 after 24 hrs by microdilution method; type: functional; details: ATCC 36607, 24 h; how it was run: as §1
Candida tropicalis [11] = assay: Antifungal activity against Candida tropicalis TIMM0313 after 24 hrs by microdilution method; type: functional; details: TIMM0313, 24 h; how it was run: as §1
Kluyveromyces marxianus = assay: Antifungal activity against Candida kefyr ATCC 46764 after 24 hrs by microdilution method; type: functional; details: ATCC 46764, 24 h; how it was run: as §1
Nakaseomyces glabratus [12] = assay: Antifungal activity against Candida glabrata ATCC 200918 after 24 hrs by microdilution method; type: functional; details: ATCC 200918, 24 h; how it was run: as §1
Saccharomyces cerevisiae [13] = assay: Antifungal activity against Saccharomyces cerevisiae YPH500 after 24 hrs by microdilution method; type: functional; details: YPH500, 24 h
How it was run: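 CLSI broth microdilution, incubated at 30°C, starting inoculum 1 × 10^3 to 3 × 10^3 cells/ml; drugs from DMSO, final DMSO below 1%. MIC-0 is the lowest concentration giving an optically clear well. MIC-2 is read with alamar blue as a 50% drop in A570 versus the drug-free control; both endpoints were recorded.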

Trichosporon asahii = assay: Antifungal activity against Trichosporon asahii ATCC 90039 after 24 hrs by microdilution method; type: functional; details: ATCC 90039, 24 h; how it was run: as §1
Aspergillus terreus = assay: Antifungal activity against Aspergillus terreus ATCC 28301 after 24 hrs by microdilution method; type: functional; details: ATCC 28301, 24 h; how it was run: as §1
Aspergillus flavus = assay: Antifungal activity against Aspergillus flavus ATCC 64025 after 24 hrs by microdilution method; type: functional; details: ATCC 64025, 24 h; how it was run: as §1
Candida albicans [14] = assay: Antifungal activity against Candida albicans ATCC 24433 after 24 hrs by microdilution method; type: functional; details: ATCC 24433, 24 h; how it was run: as §1
Pichia kudriavzevii = assay: Antifungal activity against Candida krusei TIMM0269 after 24 hrs by microdilution method; type: functional; details: TIMM0269, 24 h; how it was run: as §1
Nakaseomyces glabratus [15] = assay: Antifungal activity against Candida glabrata IFO0622 after 24 hrs by microdilution method; type: functional; details: IFO0622, 24 h; how it was run: as §1
Candida parapsilosis = assay: Antifungal activity against Candida parapsilosis IFO1396 after 24 hrs by microdilution method; type: functional; details: Lodderomyces parapsilosis, IFO1396, 24 h; how it was run: as §1
Saccharomyces cerevisiae [16] = assay: Inhibition of beta-1,6-Glucan synthesis in Saccharomyces cerevisiae AY-10 assessed as reduction in [14C]glucose incorporation at 0.078 ug/ml after 1 hr; type: functional, organism-based; details: at 0.078 µg/mL
How it was run: (§2)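 Exponentially growing cells in RPMI 1640 (absorbance ~0.6 at 595 nm) incubated at 30°C with drug plus [14C]glucose at 2 μCi/ml. Cells extracted twice with 3% NaOH at 80°C, then the insoluble material digested overnight at 30°C with Zymolyase 100T (1 mg/ml, pH 7.5). The soluble fraction was dialysed to remove β-1,3-glucan oligosaccharides, and the retained β-1,6-glucan was counted by scintillation. Read-out is percent change in incorporated radioactivity versus the drug-free control.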

Saccharomyces cerevisiae [17] = assay: Inhibition of beta-1,6-Glucan synthesis in Saccharomyces cerevisiae AY-10 assessed as reduction in [14C]glucose incorporation at 0.039 to 0.625 ug/ml after 3 hrs; type: functional, organism-based; details: at 0.039 to 0.625 µg/mL; how it was run: as §2
Saccharomyces cerevisiae [18] = assay: Inhibition of beta-1,6-Glucan synthesis in Saccharomyces cerevisiae AY-10 assessed as reduction in [14C]glucose incorporation at 0.078 to 1.25 ug/ml after 1 hr; type: functional, organism-based; details: at 0.078 to 1.25 µg/mL; how it was run: as §2
Saccharomyces cerevisiae [19] = assay: Inhibition of beta-1,6-Glucan synthesis in Saccharomyces cerevisiae AY-10 assessed as reduction in [14C]glucose incorporation at 0.078 to 1.25 ug/ml after 3 hrs; type: functional, organism-based; details: at 0.078 to 1.25 µg/mL; how it was run: as §2
Saccharomyces cerevisiae [20] = assay: Inhibition of beta-1,6-Glucan synthesis in Saccharomyces cerevisiae AY-10 assessed as reduction in [14C]glucose incorporation at 0.078 ug/ml after 3 hrs; type: functional, organism-based; details: at 0.078 µg/mL; how it was run: as §2
Nakaseomyces glabratus [21] = assay: Inhibition of beta-1,6-Glucan synthesis in Candida glabrata IFO0622 assessed as reduction in [14C]glucose incorporation at 0.025 to 4 ug/ml after 3 hrs; type: functional, organism-based; how it was run: as §2
Saccharomyces cerevisiae [22] = assay: Inhibition of beta-1,6-Glucan synthesis in Saccharomyces cerevisiae AY-10 assessed as reduction in [14C]glucose incorporation at 0.039 to 0.625 ug/ml after 1 hr; type: functional, organism-based; details: at 0.039 to 0.625 µg/mL; how it was run: as §2
Saccharomyces cerevisiae [23] = assay: Inhibition of beta-1,6-Glucan synthesis assessed as reduction in [14C]glucose incorporation at 0.025 to 4 ug/ml after 1 hr; details: AY-10
Saccharomyces cerevisiae [24] = assay: Inhibition of beta-1,3-Glucan synthesis in Saccharomyces cerevisiae AY-10 assessed as reduction in [14C]glucose incorporation at 0.039 to 0.625 ug/ml after 3 hrs; type: functional, organism-based
How it was run: (§3)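 Exponential cells in RPMI 1640 at A595 about 0.6, pulse-labelled with [14C]glucose 2 μCi/ml plus drug at 30°C, sampled at 1 and 3 h. Cell wall fractionated: mannan from 3% NaOH extracts at 80°C by Fehling's reaction; residue digested with Zymolyase 100T (1 mg/ml), insoluble part = chitin; β-1,3-glucan = total glucan minus dialysed β-1,6-glucan. Scintillation counting; % change versus untreated.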

Saccharomyces cerevisiae [25] = assay: Inhibition of beta-1,3-Glucan synthesis in Saccharomyces cerevisiae AY-10 assessed as reduction in [14C]glucose incorporation at 0.039 to 0.625 ug/ml after 1 hr; type: functional, organism-based; how it was run: as §3

## Nc1nc(=O)[nH]cc1F [FLUCYTOSINE]
Saccharomyces cerevisiae [1]
  MIC: 4 µg/mL (≈ 31 µM)
Saccharomyces cerevisiae [2]
  MIC: 2 µg/mL (≈ 15.5 µM)
Saccharomyces cerevisiae [3]
  MIC: 4 µg/mL (≈ 31 µM)
Saccharomyces cerevisiae [4]
  MIC: 2 µg/mL (≈ 15.5 µM)
Saccharomyces cerevisiae [5]
  MIC: 2 µg/mL (≈ 15.5 µM)
Saccharomyces cerevisiae [6]
  MIC: 4 µg/mL (≈ 31 µM)
Saccharomyces cerevisiae [7]
  MIC: 2 µg/mL (≈ 15.5 µM)
Saccharomyces cerevisiae [8]
  MIC: 2 µg/mL (≈ 15.5 µM)

## C[C@@H]1[C@H](O)[C@@H](C)/C=C/C=C/C=C/C=C/C=C/C=C/C=C/[C@H](O[C@@H]2O[C@H](C)[C@@H](O)[C@H](N)[C@@H]2O)C[C@@H]2O[C@](O)(C[C@@H](O)C[C@@H](O)[C@H](O)CC[C@@H](O)C[C@@H](O)CC(=O)O[C@H]1C)C[C@H](O)[C@H]2C(=O)O [AMPHOTERICIN B]
Saccharomyces cerevisiae [1]
  MIC: 0.125 µg/mL (≈ 0.135 µM)
Saccharomyces cerevisiae [2]
  MIC: 0.25 µg/mL (≈ 0.271 µM)
Saccharomyces cerevisiae [3]
  MIC: 0.125 µg/mL (≈ 0.135 µM)
Saccharomyces cerevisiae [4]
  MIC: 0.25 µg/mL (≈ 0.271 µM)
Saccharomyces cerevisiae [5]
  MIC: 0.0625 µg/mL (≈ 0.0676 µM)
Saccharomyces cerevisiae [6]
  MIC: 0.25 µg/mL (≈ 0.271 µM)
Saccharomyces cerevisiae [7]
  MIC: 0.25 µg/mL (≈ 0.271 µM)
Saccharomyces cerevisiae [8]
  MIC: 0.25 µg/mL (≈ 0.271 µM)

## OC(Cn1cncn1)(Cn1cncn1)c1ccc(F)cc1F [FLUCONAZOLE]
Candida albicans [9]
  MIC50: > 64 µg/mL
Cryptococcus neoformans
  MIC50: 2 µg/mL (≈ 6.53 µM)
Clavispora lusitaniae
  MIC50: 0.063 µg/mL (≈ 0.206 µM)
Candida tropicalis [10]
  MIC50: 16 µg/mL (≈ 52.2 µM)
Aspergillus fumigatus
  MIC50: > 64 µg/mL
Candida tropicalis [11]
  MIC50: 0.25 µg/mL (≈ 0.816 µM)
Kluyveromyces marxianus
  MIC50: 0.25 µg/mL (≈ 0.816 µM)
Nakaseomyces glabratus [12]
  MIC50: 16 µg/mL (≈ 52.2 µM)
Saccharomyces cerevisiae [13]
  MIC50: 4 µg/mL (≈ 13.1 µM)
Trichosporon asahii
  MIC50: 4 µg/mL (≈ 13.1 µM)
Aspergillus terreus
  MIC50: > 64 µg/mL
Aspergillus flavus
  MIC50: > 64 µg/mL
Candida albicans [14]
  MIC50: 0.25 µg/mL (≈ 0.816 µM)
Pichia kudriavzevii
  MIC50: > 64 µg/mL
Nakaseomyces glabratus [15]
  MIC50: 2 µg/mL (≈ 6.53 µM)
Candida parapsilosis
  MIC50: 1 µg/mL (≈ 3.27 µM)

## CCCCCCCCCCCCCCCC(=O)N[C@H]1C[C@@H](O)[C@@H](O)NC(=O)[C@@H]2[C@@H](O)[C@@H](C)CN2C(=O)[C@H]([C@@H](C)O)NC(=O)[C@H]([C@H](O)[C@@H](O)c2ccc(O)cc2)NC(=O)[C@@H]2C[C@@H](O)CN2C(=O)[C@H]([C@@H](C)O)NC1=O [ACULEACIN A] (Palmitoyl-[Orn(4R-OH,5R-OH)]T[Hyp][hTyr(3S-OH,4S-OH)]T[Pro(3S-OH,4S-Me)]; lactam 1-C)
Saccharomyces cerevisiae [1]
  MIC: 0.25 µg/mL (≈ 0.241 µM)
Saccharomyces cerevisiae [16]
  inhibition: Active
Saccharomyces cerevisiae [2]
  MIC: 0.5 µg/mL (≈ 0.483 µM)
Saccharomyces cerevisiae [17]
  inhibition: inactive
Saccharomyces cerevisiae [3]
  MIC: 0.25 µg/mL (≈ 0.241 µM)
Saccharomyces cerevisiae [4]
  MIC: 0.5 µg/mL (≈ 0.483 µM)
Saccharomyces cerevisiae [18]
  inhibition: Active
Saccharomyces cerevisiae [19]
  inhibition: Active
Saccharomyces cerevisiae [5]
  MIC: 0.125 µg/mL (≈ 0.121 µM)
Saccharomyces cerevisiae [20]
  inhibition: Active
Nakaseomyces glabratus [21]
  Activity: Active
Saccharomyces cerevisiae [22]
  inhibition: inactive
Saccharomyces cerevisiae [6]
  MIC: 0.5 µg/mL (≈ 0.483 µM)
Saccharomyces cerevisiae [7]
  MIC: 0.25 µg/mL (≈ 0.241 µM)
Saccharomyces cerevisiae [23]
  Activity: Active
Saccharomyces cerevisiae [8]
  MIC: 0.5 µg/mL (≈ 0.483 µM)
Saccharomyces cerevisiae [24]
  inhibition: Active
Saccharomyces cerevisiae [25]
  inhibition: Active
